The source made the active and inactive calls.
How the values were obtained:
Mus musculus [1] = assay: Anticonvulsant activity in CF-1 mouse model of maximal electroshock-induced seizure assessed as suppression of tonic hind limb extension at 100 mg/kg, ip measured at 0.25 hrs post dose; assay type: functional, organism-based
Procedure, shortened: (§1)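 Mice dosed i.p. and given maximal electroshock at 50 mA. Read-out is protection, reported as number protected / number tested at 0.25, 0.5, 1 and 4 h after dosing.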

Rattus norvegicus [2] = assay: Anticonvulsant activity in Sprague-Dawley rat model of maximal electroshock-induced seizure assessed as suppression of tonic hind limb extension at 30 mg/kg, po measured at 4 hrs post dose; assay type: functional, organism-based
Procedure, shortened: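 Rats given 30 mg/kg p.o. and tested by maximal electroshock at 150 mA. Scored as number protected / number tested (4 per group) at 0.25, 0.5, 1, 2 and 4 h after dosing.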

[3] = Neurotoxicity in Sprague-Dawley rat at 100 mg/kg, ip measured after 0.25 hrs by rotarod test; assay type: toxicity, organism-based; conditions: in vivo
Procedure, shortened: (§2)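 Rat neurotoxicity after i.p. or p.o. dosing was scored as animals impaired / animals tested at each time point. For p.o. dosing, TD50 was obtained by probit analysis.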

[4] = Neurotoxicity in Sprague-Dawley rat at 300 mg/kg, ip measured after 2 hrs by rotarod test; assay type: toxicity, organism-based; conditions: in vivo; procedure, shortened: as §2
[5] = Neurotoxicity in Sprague-Dawley rat at 100 mg/kg, ip measured after 2 hrs by rotarod test; assay type: toxicity, organism-based; conditions: in vivo, 2 h; procedure, shortened: as §2
Mus musculus [6] = assay: Anticonvulsant activity in CF-1 mouse model of maximal electroshock-induced seizure assessed as suppression of tonic hind limb extension at 110 mg/kg, ip measured at 0.5 hrs post dose; assay type: functional, organism-based; procedure, shortened: as §1
[7] = Neurotoxicity in CF-1 mouse at 220 mg/kg, ip measured after 0.25 hrs by rotarod test; assay type: toxicity, organism-based; conditions: in vivo
Procedure, shortened: (§3)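 Mice dosed i.p. were placed on a 1 in. knurled rod turning at 6 rpm. Toxicity was scored as failure to keep balance for at least 1 min, i.e. falling off three or more times. Results are reported as animals showing toxicity / animals tested at each time point.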

[8] = Neurotoxicity in CF-1 mouse at 220 mg/kg, ip measured after 4 hrs by rotarod test; assay type: toxicity, organism-based; conditions: in vivo; procedure, shortened: as §3
[9] = Neurotoxicity in ip dosed CF-1 mouse by rotarod test; assay type: toxicity, organism-based; conditions: in vivo; procedure, shortened: as §3
[10] = Protection index, ratio of TD50 for neurotoxicity in ip dosed CF-1 mouse to ED50 for anticonvulsant activity in CF-1 mouse model of maximal electroshock-induced seizure; assay type: toxicity, organism-based; conditions: in vivo, read-out: Ratio TD50/ED50
Mus musculus [11] = assay: Anticonvulsant activity in CF-1 mouse assessed as protection against 44 mA current-induced seizure at 120 mg/kg, ip after 15 mins by 6 Hz psychomotor test; assay type: functional, organism-based
Procedure, shortened: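 Mice dosed i.p. (30, 100, 300 mg/kg; one line at 120 mg/kg read at 15 min). Corneal stimulation at 6 Hz, 44 mA for 3 s from a constant-current device induces a psychomotor seizure with stunned posture, forelimb automatisms, clonus, vibrissae twitching and Straub tail. Scored as number of animals protected / number tested (4 per group) at 0.5 and 2 h.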

[12] = Protection index, ratio of TD50 for neurotoxicity in po dosed Sprague-Dawley rat to ED50 for anticonvulsant activity in Sprague-Dawley rat model of maximal electroshock-induced seizure; assay type: toxicity, organism-based; conditions: in vivo, read-out: Ratio TD50/ED50
Procedure, shortened: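 The rat p.o. protective index is TD50 (rotarod) / ED50 (MES, 150 mA). Both values were calculated by probit analysis.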

[13] = Neurotoxicity in Sprague-Dawley rat at 300 mg/kg, ip measured after 0.5 hrs by rotarod test; assay type: toxicity, organism-based; conditions: in vivo; procedure, shortened: as §2
[14] = Neurotoxicity in Sprague-Dawley rat at 30 mg/kg, ip measured after 1 hr by rotarod test; assay type: toxicity, organism-based; conditions: in vivo; procedure, shortened: as §2
[15] = Neurotoxicity in Sprague-Dawley rat assessed as abnormal behavior at 100 mg/kg, ip administered as single dose measured after 0.25 hrs by rotarod test; assay type: toxicity, organism-based; conditions: in vivo; procedure, shortened: as §2
Rattus norvegicus [16] = assay: Anticonvulsant activity in hippocampal kindling Sprague-Dawley rat model assessed as after discharge time at 50 mg/kg, ip administered as single dose measured immediately; assay type: functional
Procedure, shortened: (§4)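 Rats implanted with a hippocampal electrode and kindled with suprathreshold trains (200 µA, 10 s, 50 Hz) every 30 min for 6 h on alternate days until fully kindled. One week later they received a single i.p. dose. Seizure score (Racine scale) and afterdischarge duration were recorded at 0–135 min and compared with the control stimulus given 15 min before dosing; each animal served as its own control. Values are mean ± SEM.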

Rattus norvegicus [17] = assay: Anticonvulsant activity in hippocampal kindling Sprague-Dawley rat model assessed as after discharge time at 50 mg/kg, ip administered as single dose measured after 45 mins; assay type: functional; procedure, shortened: as §4
Rattus norvegicus [18] = assay: Anticonvulsant activity in hippocampal kindling Sprague-Dawley rat model assessed as after discharge time at 50 mg/kg, ip administered as single dose measured after 105 mins; assay type: functional; procedure, shortened: as §4
Rattus norvegicus [19] = assay: Anticonvulsant activity in hippocampal kindling Sprague-Dawley rat model assessed as after discharge time at 50 mg/kg, ip administered as single dose measured after 135 mins; assay type: functional; procedure, shortened: as §4
Rattus norvegicus [20] = assay: Anticonvulsant activity in hippocampal kindling Sprague-Dawley rat model assessed as after discharge time at 100 mg/kg, ip administered as single dose measured after 75 mins; assay type: functional; procedure, shortened: as §4
Rattus norvegicus [21] = assay: Anticonvulsant activity in hippocampal kindling Sprague-Dawley rat model assessed as after discharge time at 100 mg/kg, ip administered as single dose measured after 105 mins; assay type: functional; procedure, shortened: as §4
[22] = Neurotoxicity in Sprague-Dawley rat at 50 mg/kg, ip administered as single dose measured after 0.25 hrs by rotarod test; assay type: toxicity, organism-based; conditions: in vivo; procedure, shortened: as §2
Astrocyte [23] = assay: Cytotoxicity against human astrocytes at 10 to 200 uM after 24 hrs by MTT assay; assay type: cell-based
Procedure, shortened: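 Human astrocytes derived from iPSCs via neural stem cells (7 days neural induction, then 17 days in astrocyte growth medium; GFAP-confirmed). Cells seeded at 1×10^4 per well in 1% FBS medium the day before, then exposed to 10–200 µM for 24 h with vehicle controls. MTT added for 4 h at 37 °C, formazan dissolved, OD read at 570 nm.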

Astrocyte [24] = assay: Cytotoxicity against mouse astrocytes at 10 to 200 uM after 24 hrs by neutral red staining based microscopic analysis; assay type: cell-based
Procedure, shortened: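 Mouse astrocyte line seeded at 1×10^4 per well, treated 24 h later with 10–200 µM for 24 h. Medium then replaced with neutral red (4 µg ml⁻¹) in EMEM with 5% FBS for 3 h. Cells washed, dye extracted in ethanol/water/acetic acid, A540 read. Cytotoxicity (%) = (1 − sample A540/control A540) × 100.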

Astrocyte [25] = assay: Cytotoxicity against mouse astrocytes assessed as effect on cell proliferation at 10 to 200 uM after 72 hrs by crystal violet staining based spectrophotometric method
Procedure, shortened: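 Proliferation in mouse astrocyte line: 1×10^4 cells per well, exposed 24 h after seeding to 10–200 µM for 72 h. Fixed in 3.7% formaldehyde, stained 10 min with 0.01% crystal violet, dye eluted with methanolic citric acid/sodium citrate, OD at 540 nm.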

Mus musculus [26] = assay: Anticonvulsant activity in ip dosed CF-1 mouse model of maximal electroshock-induced seizure assessed as time required for suppression of tonic hind limb extension; assay type: functional
Rattus norvegicus [27] = assay: Anticonvulsant activity in po dosed Sprague-Dawley rat model of maximal electroshock-induced seizure assessed as time required for suppression of tonic hind limb extension; assay type: functional
Procedure, shortened: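 Rats dosed p.o. and tested by MES at 150 mA. ED50 derived by probit analysis from quantitative dose groups, run at the time of peak effect (hours).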

With `CCC(O)CNC(=O)COc1c(C)cccc1C` (configuration not stated) the Activity (Mus musculus [1]) was “Active”, the Activity (Rattus norvegicus [2]) was “inactive” and the Activity [3] was “Active”.
With `Cc1cccc(C)c1OCC(=O)N[C@H](C)CO` the Activity [4] was “Toxic”, the Activity [5] was “Non-Toxic” and the Activity (Mus musculus [6]) was “inactive”. The Activity [7] was “Toxic”, the Activity [8] was “Non-Toxic” and the TD50 [9] was 140 mg/kg. For the same compound, the selectivity ratio [10] was 1.43, the Activity (Mus musculus [11]) was “Active” and the selectivity ratio [12] was greater than 41.6. For the same compound, the Activity [13] was “Toxic”, the Activity [14] was “Non-Toxic” and the Activity [15] was “Toxic”. For the same compound, the Time (Rattus norvegicus [16]) was 72 s, the Time (Rattus norvegicus [17]) was 73 s and the Time (Rattus norvegicus [18]) was 77 s. It also gave a Time (Rattus norvegicus [19]) of 72 s, a Time (Rattus norvegicus [20]) of 80 s and a Time (Rattus norvegicus [21]) of 77 s. The Activity [22] was “Non-Toxic”, the Activity (Astrocyte [23]) was “Non-Toxic” and the Activity (Astrocyte [24]) was “Non-Toxic”. The Activity (Astrocyte [25]) was “Non-Toxic”, the Time (Mus musculus [26]) was 0.25 h and the Time (Rattus norvegicus [27]) was 0.5 h.
